Results on 1 molecule are retold here after article PMC11455733 (Drugs in R&D, 2024).

Data set [1] is described as follows: 10-day daily IP administration, body weight. It counts as in vivo, C57BL/6 mice. Put shortly: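 Body weights were recorded daily and again on day 11, before euthanasia. Mice were C57BL/6 of both sexes (7–12 weeks; n = 8 per group, equal males and females), with sex data combined. Dosing was IP once daily for 10 days with vehicle (DMSO diluted 10%/90% vol/vol in 0.5% Methocel/0.9% NaCl) or test compound. Groups were compared by ANOVA followed by unpaired t test.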

The subject of data set [2] is IL-1β, IL-6, and TNFα in total lung homogenates. The experiment in a line: 10-day daily IP administration, lung cytokines by ELISA. It counts as in vivo, C57BL/6 mice. Conditions: 20.0 mg/kg IP daily for 10 days, day 11, vs vehicle. Put shortly: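 On day 11, IL-1β, IL-6 and TNFα were measured by mouse ELISA kits in total lung homogenates. Mice were C57BL/6 of both sexes (7–12 weeks; n = 8 per group), given daily IP vehicle (DMSO/0.5% Methocel in 0.9% NaCl, 10%/90% vol/vol) or test compound for 10 days. Analysis was ANOVA followed by unpaired t test.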

The test system of data set [3] is Col1a1 and Fn mRNA in total lung RNA. The experiment in a line: 10-day daily IP administration, lung extracellular matrix mRNA by qPCR. It counts as in vivo, C57BL/6 mice. Conditions: 20.0 mg/kg IP daily for 10 days, day 11, vs vehicle. The gist of the method: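 Lung tissue was taken on day 11, after 10 days of daily IP vehicle (DMSO/0.5% Methocel-saline) or test compound in male and female C57BL/6 mice (n = 8 per group). Tissue was lysed and RNA purified with genomic DNA removal. cDNA was made with oligo(dT) plus random hexamers, then SYBR green real-time PCR was run. Col1a1 and Fn were expressed as ratios to B2M.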
(In general: Quantitative PCR measures a nucleic acid by following its amplification.)

Data set [4] in a line: 10-day daily IP administration, serum chemistry. The format is in vivo, C57BL/6 mice. Conditions: 20.0 mg/kg IP daily for 10 days, day 11, vs vehicle. Put shortly:
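Serum was prepared from postmortem blood on day 11 and analysed on a chemistry analyser per the manufacturer's instructions. Mice were C57BL/6 of both sexes (7–12 weeks; n = 8 per group), dosed IP daily for 10 days with vehicle (DMSO/0.5% Methocel in 0.9% NaCl, 10%/90% vol/vol) or test compound. Analysis was ANOVA, then unpaired t test.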

Data set [5] is described as follows: 10-day daily IP administration, complete blood count. It counts as in vivo, C57BL/6 mice. Conditions: 20.0 mg/kg IP daily for 10 days, day 11, vs vehicle. Put shortly:
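Blood was collected postmortem on day 11 and run on a veterinary haematology analyser for complete blood count. Mice were male and female C57BL/6 (7–12 weeks; n = 8 per group), dosed IP daily for 10 days with vehicle (DMSO/0.5% Methocel in saline, 10%/90% vol/vol) or test compound. Analysis was ANOVA, then unpaired Student t test.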

The subject of a further data set is lung, liver, and kidney. The experiment in a line: 10-day daily IP administration, H&E histology scoring. It counts as in vivo, C57BL/6 mice. Conditions: 20.0 mg/kg IP daily for 10 days, all parameters. The gist of the method:
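Male and female C57BL/6 mice (7–12 weeks; n = 8 per group, equal sexes) got IP vehicle (DMSO then 0.5% Methocel in 0.9% NaCl, 10%/90% vol/vol) or test compound daily from day 0 for 10 days. On day 11, organs were fixed in 10% neutral formalin and paraffin-embedded. 5 μm H&E sections were graded blindly by a pathologist over the whole section area.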

Data set [6] is described as follows: Solubility in water or saline. It counts as physicochemical.
The next data set concerns EphB2. The note with it: cited from earlier work.
The mark [7] stands for this setting: within normal published parameters.

In the case of `CCN1CCN(Cc2ccc(NC(=O)c3ccc(C)c(NC(=O)c4cncc(-c5cccs5)c4)c3)cc2C(F)(F)F)CC1` [ALW-II-41-27], in data set [1] (20.0 mg/kg IP daily for 10 days, vs vehicle), the “daily and ending weight loss” value is given as “no significant changes”. Besides, in data set [1] (20.0 mg/kg IP once a day in mice), the tolerability entry is on record as “well tolerated”. In data set [2], the “IL-1β in whole-lung lysates” value is “No significant alterations”, the “IL-6 in whole-lung lysates” value was “No significant alterations” and the “TNF-α in whole-lung lysates” value is “No significant alterations”. In data set [3], the “Col1a1 mRNA expression (ratio to B2M) in lung” value is “no significant differences” and the “Fn mRNA expression (ratio to B2M) in lung” value is “no significant differences”. For the same molecule, the “serum chemistry parameters other than creatinine” value in data set [4] is reported as “no significant changes”. For the same molecule, the “CBC parameters other than NEU and RBC” value in data set [5] is reported as “no significant differences”. Also, in data set [5] (setting [7]), the “neutrophil (NEU) count” value was “significantly higher” and the “red blood cell (RBC) count” value is given as “significantly higher”. Moreover, the “histology score (0 normal to 4+), lung, liver, and kidney” value with lung, liver, and kidney was determined as 0. Moreover, the “solubility in water or saline” value in data set [6] is “lack of solubility”. Moreover, the “inhibition of the Ephrin receptor EphB2” value in the data set on EphB2 is on record as “shown to inhibit”.
